Results from different studies.
Compare with care: the assays were run in different laboratories.
Medium: plasma

CCc1nc(C(N)=O)c(Nc2ccc(N3CCC(N4CCN(C)CC4)CC3)c(OC)c2)nc1NC1CCOCC1
CL/F (rat; oral; 10 mg/kg): 0.9 L/h

CC[C@H](C)[C@H](NC(=O)[C@H](Cc1ccccc1)NC(=O)[C@H](CCC(=O)O)NC(=O)[C@H](CCCNC(=N)N)NC(=O)[C@H](C)NC(=O)[C@H](C)NC(=O)[C@H](CCC(N)=O)NC(=O)[C@H](CCC(=O)O)NC(=O)[C@H](CCC(=O)O)NC(=O)[C@H](CC(C)C)NC(=O)[C@H](Cc1ccc(O)cc1)NC(=O)[C@H](CO)NC(=O)[C@H](CO)NC(=O)[C@@H](NC(=O)[C@H](CC(=O)O)NC(=O)[C@H](CO)NC(=O)[C@@H](NC(=O)[C@H](Cc1ccccc1)NC(=O)[C@@H](NC(=O)CNC(=O)[C@H](CCC(=O)O)NC(=O)[C@H](C)NC(=O)CCc1c[nH]cn1)[C@@H](C)O)[C@@H](C)O)C(C)C)C(=O)N[C@@H](C)C(=O)N[C@@H](Cc1c[nH]c2ccccc12)C(=O)N[C@@H](CC(C)C)C(=O)N[C@H](C(=O)N[C@@H](CCCNC(=N)N)C(=O)NCC(=O)N[C@@H](CCCNC(=N)N)C(=O)N[C@@H](CCCCNC(=O)COCCOCCNC(=O)COCCOCCNC(=O)CC[C@H](NC(=O)CCCCCCCCCCCCCCCCC(=O)O)C(=O)O)C(=O)O)C(C)C
CL/F (rat; subcutaneous; 20 nmol/kg): 0.00867 L/h/kg

C=CC(=O)Nc1cc(Nc2nccc(Nc3cc(Cl)c(F)cc3C(C)(C)O)n2)c(OC)cc1N1CC[C@@H](N(C)C)C1
clearance (Wistar rat; intravenous; 3 mg/kg): 1.85 L/h/kg

Cc1nn2c(-c3c(C)nn(C)c3-c3ccc(C(F)(F)F)cc3)nc(CO)c2c(=O)[nH]1
clearance (male Wistar rat; intravenous; 1 mg/kg): 1.68 L/h/kg

CNCc1cc(-c2ccccc2F)n(S(=O)(=O)c2cccnc2)c1
CL/F (Sprague-Dawley rat; oral; 10 mg/kg): 17.6 L/h/kg

N#Cc1ccc(Nc2nc(N)cc(Oc3c(F)cc(-c4ccc(C#N)cc4)cc3F)n2)cc1
clearance (Sprague-Dawley rat; intravenous; 1 mg/kg): 3.27 L/h/kg

Cl.Clc1ccc2c(c1)nc(N1CCNCC1)n2Cc1ccccc1
clearance (rat; intravenous; 1 mg/kg): 8.64 L/h/kg

COc1ccc(C(C)=O)c(O)c1
CL/F (male Sprague-Dawley rat; oral; 100 mg/kg): 2.65 L/h/kg

COc1ccc2c(Cc3ccccc3F)c3[n+](cc2c1OC)CCc1cc2c(cc1-3)OCO2.[Br-]
clearance (rat; intravenous; 5 mg/kg): 40.3 L/h/kg

CCCC[C@@H]1NC(=O)[C@H](Cc2ccc(O)cc2)NC(=O)[C@@H]2CCCN2C(=O)[C@H](CC(=O)O)NC(=O)[C@H](C)NC(=O)[C@H](Cc2ccccc2)NC(=O)[C@@H]2CSCCC(=O)N3CN(CN(C3)C(=O)CCSC[C@@H](C(=O)N[C@@H](C)C(N)=O)NC1=O)C(=O)CCSC[C@H](NC(C)=O)C(=O)N[C@@H](CC(C)(C)C)C(=O)N1CCC[C@H]1C(=O)N[C@@H](CCC(=O)O)C(=O)N[C@H](CCCCNC(=O)CCc1cn(CCOCCOCCOCCOCCOCCOCCOCCOCCOCCOCCNC(=O)CCOCCN(CCOCCC(=O)NCCOCCOCCOCCOCCOCCOCCOCCOCCOCCOCCn3cc(CCC(=O)NCCCC[C@H]4NC(=O)[C@H](CCC(=O)O)NC(=O)[C@@H]5CCCN5C(=O)[C@H](CC(C)(C)C)NC(=O)[C@@H](NC(C)=O)CSCCC(=O)N5CN6CN(C5)C(=O)CCSC[C@H](NC(=O)[C@H](Cc5ccc(O)cc5)NC(=O)[C@@H]5CCCN5C4=O)C(=O)N[C@@H](Cc4ccccc4)C(=O)N[C@@H](C)C(=O)N[C@@H](CC(=O)O)C(=O)N4CCC[C@H]4C(=O)N[C@@H](Cc4ccc(O)cc4)C(=O)N[C@@H](CCCC)C(=O)N[C@H](C(=O)N[C@@H](C)C(N)=O)CSCCC6=O)nn3)CCOCCC(=O)NCCOCCOCCOCCOCCOCCOCCOCCOCCOCCOCCn3cc(CCC(=O)N[C@H]4CSCCC(=O)N5CN6CN(C5)C(=O)CCSC[C@H](NC(=O)[C@@H](CC(=O)O)NC(=O)[C@H](Cc5cccc7ccccc57)NC(=O)[C@@H]5CCCN5C4=O)C(=O)N[C@@H](CCSC)C(=O)N[C@@H](CCCCNC(=N)N)C(=O)N[C@@H](CC(=O)O)C(=O)N[C@@H](Cc4c[nH]c5ccccc45)C(=O)N[C@@H](CO)C(=O)N[C@@H]([C@@H](C)O)C(=O)N4CCC[C@H]4C(=O)N4C[C@H](O)C[C@H]4C(=O)N[C@@H](Cc4c[nH]c5ccccc45)C(=O)N[C@H](C(N)=O)CSCCC6=O)nn3)nn1)C(=O)N1CCC[C@H]1C(=O)N[C@@H](Cc1ccc(O)cc1)C(=O)N2
clearance (rat; intravenous; 2 mg/kg): 0.72 L/h/kg

Oc1c(Br)cc(Cl)c2cccnc12
clearance (Sprague-Dawley rat; intravenous; 2 mg/kg): 1.67 L/h/kg

COCCOC(=O)C1=C(C)NC(C)=C(C(=O)OC(C)C)C1c1cccc([N+](=O)[O-])c1 (stereo not shown)
clearance (male Sprague-Dawley rat; intravenous; 3 mg/kg): 0.0015 L/h/kg

COc1ccc2c(=O)n(C)c(-c3ccccc3)nc2c1
clearance (male Sprague-Dawley rat; intravenous; 2 mg/kg): 2.34 L/h/kg
